Test results as given in ChEMBL document CHEMBL1149790, “Synthesis of some novel thiourea derivatives obtained from 5-[(4-aminophenoxy)methyl]-4-alkyl/aryl-2,4-dihydro-3H-1,2,4-triazole-3-thiones and evaluation as antiviral/anti-HIV and anti-tuberculosis agents” (Eur J Med Chem, 2008).
Converted amounts (≈) assume the structure as drawn. The source made the active and inactive calls. No cut-off for these calls is given here.

Columns and labels:
Human alphaherpesvirus 1 [1] = assay: Antiviral activity against thymidine kinase deficient and acyclovir resistant HSV1 KOS in human HEL cells assessed as reduction of virus-induced cytopathogenicity; format: functional; settings: Human alphaherpesvirus 1, KOS
Summary of the method: (§1)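 Confluent cell monolayers (E6SM, HEL, HeLa or Vero, per line) inoculated with 100 CCID50 virus; 1 h adsorption, residual virus removed, then incubated with compound at 400, 200, 100 … µg/ml. Cytopathicity scored once complete in untreated virus controls; MIC = concentration inhibiting virus-induced cytopathicity.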

Sindbis virus = assay: Antiviral activity against Sindbis virus in african green monkey Vero cells assessed as reduction of virus-induced cytopathogenicity; format: functional; summary of the method: as §1
Human alphaherpesvirus 2 [2] = assay: Antiviral activity against HSV2 G in human HEL cells assessed as reduction of virus-induced cytopathogenicity; format: functional; settings: Human alphaherpesvirus 2, G; summary of the method: as §1
Human alphaherpesvirus 1 [3] = assay: Antiviral activity against HSV1 KOS in human HEL cells assessed as reduction of virus-induced cytopathogenicity; format: functional; settings: Human alphaherpesvirus 1, KOS; summary of the method: as §1
[4] = Cytotoxicity against human HeLa cells; format: cell-based
Summary of the method: (§2)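 Uninfected cell cultures exposed to test compounds alongside antiviral assays; minimum cytotoxic concentration (MCC) = concentration causing a microscopically detectable alteration of cell morphology.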

Vero = assay: Cytotoxicity against african green monkey Vero cells; format: cell-based; settings: chlorocebus sabaeus; summary of the method: as §2
[5] = Cytotoxicity against human E6SM cells; format: cell-based; settings: E6SM cells; summary of the method: as §2
Human alphaherpesvirus 1 [6] = assay: Antiviral activity against HSV1 KOS in human E6SM cells assessed as reduction of virus-induced cytopathogenicity; format: functional; settings: Human alphaherpesvirus 1, KOS; summary of the method: as §1
[7] = Cytotoxicity against human HEL cells assessed as reduction of cell growth; format: cell-based
Summary of the method: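 HEL cells; CC50 = compound concentration reducing cell growth by 50%.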

[8] = Cytotoxicity against human MT4 cells by MTT assay; format: cell-based
Summary of the method: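 Mock-infected MT-4 cells (6 × 10⁵ cells/ml) with serial five-fold compound dilutions in triplicate; MTT reduction read at 540 and 690 nm after 5 days, median OD of three wells; CC50 = concentration reducing OD540 of mock-infected control by 50%.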

Human betaherpesvirus 5 [9] = assay: Antiviral activity against human cytomegalovirus Davis infected HEL cells assessed as reduction in virus plaque formation; format: functional, organism-based; settings: Human betaherpesvirus 5, Davis
[10] = system: Mycobacterium tuberculosis; assay: Antitubercular activity against Mycobacterium tuberculosis H37Rv at 6.25 ug/ml by MABA assay; format: functional
Human betaherpesvirus 5 [11] = assay: Antiviral activity against human cytomegalovirus AD169 infected HEL cells assessed as reduction in virus plaque formation; format: functional, organism-based; settings: Human betaherpesvirus 5, AD169, HEL
Human respirovirus 3 = assay: Antiviral activity against Parainfluenza 3 virus in african green monkey Vero cells assessed as reduction of virus-induced cytopathogenicity; format: functional; summary of the method: as §1
[12] = Cytotoxicity against human HEL cells assessed as alteration of cell morphology; format: cell-based; summary of the method: as §2
[13] = system: Mammalian orthoreovirus 1; assay: Antiviral activity against Reo virus 1 in african green monkey Vero cells assessed as reduction of virus-induced cytopathogenicity; format: functional; summary of the method: as §1
[14] = system: Human immunodeficiency virus 1; assay: Antiviral activity against HIV1 3B in human MT4 cells assessed as protection against virus-induced cytopathogenicity by MTT assay; format: functional, organism-based; design: Activity: concentration or dose not given beside the values; settings: for IC50: Human immunodeficiency virus 1, 3B, MT4
Summary of the method: (§3)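 MT-4 cells at 6 × 10⁵ cells/ml infected with HIV-1 IIIB or HIV-2 ROD at 100–300 CCID50; compounds in serial five-fold dilutions, triplicate mock- and virus-infected wells. MTT viability read at 540 and 690 nm after 5 days, median OD of three wells; EC50 = 50% protection from viral cytopathic effect.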

[15] = system: Respiratory syncytial virus; assay: Antiviral activity against respiratory syncytial virus in human HeLa cells assessed as inhibition of virus-induced cytopathogenicity; format: functional; summary of the method: as §1
Coxsackievirus B4 [16] = assay: Antiviral activity against Coxsackie virus B4 in african green monkey Vero cells assessed as reduction of virus-induced cytopathogenicity; format: functional; settings: Enterovirus B; summary of the method: as §1
Human alphaherpesvirus 3 [17] = assay: Antiviral activity against TK+ VZV OKA infected HEL cells assessed as reduction in virus plaque formation; format: functional, organism-based; settings: Human alphaherpesvirus 3, OKA
Human alphaherpesvirus 2 [18] = assay: Antiviral activity against HSV2 G in human E6SM cells assessed as reduction of virus-induced cytopathogenicity; format: functional; settings: Human alphaherpesvirus 2, G; summary of the method: as §1
Coxsackievirus B4 [19] = assay: Antiviral activity against Coxsackie virus B4 in human HeLa cells assessed as inhibition of virus-induced cytopathogenicity; format: functional; settings: Enterovirus B; summary of the method: as §1
Punta Toro virus = assay: Antiviral activity against Punta Toro virus in african green monkey Vero cells assessed as reduction of virus-induced cytopathogenicity; format: functional; summary of the method: as §1
Human alphaherpesvirus 1 [20] = assay: Antiviral activity against thymidine kinase deficient and acyclovir resistant HSV1 KOS in human E6SM cells assessed as reduction of virus-induced cytopathogenicity; format: functional; settings: Human alphaherpesvirus 1, KOS; summary of the method: as §1
[21] = system: Vesicular stomatitis virus; assay: Antiviral activity against in Vesicular stomatitis virus in human HEL cells assessed as reduction of virus-induced cytopathogenicity; format: functional; summary of the method: as §1
[22] = system: Vesicular stomatitis virus; assay: Antiviral activity against in Vesicular stomatitis virus in human E6SM cells assessed as reduction of virus-induced cytopathogenicity; format: functional; summary of the method: as §1
[23] = system: Human immunodeficiency virus 2; assay: Antiviral activity against HIV2 ROD in human MT4 cells assessed as protection against virus-induced cytopathogenicity by MTT assay; format: functional, organism-based; design: Activity: concentration or dose not given beside the values; settings: for IC50: Human immunodeficiency virus 2, ROD, MT4; summary of the method: as §3
Human alphaherpesvirus 3 [24] = assay: Antiviral activity against TK- VZV 07/1 infected HEL cells assessed as reduction in virus plaque formation; format: functional, organism-based; settings: Human alphaherpesvirus 3, 07/1, HEL
[25] = system: Vesicular stomatitis virus; assay: Antiviral activity against vesicular stomatitis virus in human HeLa cells assessed as inhibition of virus-induced cytopathogenicity; format: functional; summary of the method: as §1

Structure (SMILES) | MIC (Human alphaherpesvirus 1 [1]) [µg/mL] | MIC (Sindbis virus) [µg/mL] | MIC (Human alphaherpesvirus 2 [2]) [µg/mL] | MIC (Human alphaherpesvirus 1 [3]) [µg/mL] | MCC [4] [µg/mL] | Activity (Vero) [µg/mL] | MCC [5] [µg/mL] | MIC (Human alphaherpesvirus 1 [6]) [µg/mL] | CC50 [7] [µg/mL] | CC50 [8] [µg/mL] | EC50 (Human betaherpesvirus 5 [9]) [µg/mL] | EC50 (Human betaherpesvirus 5 [11]) [µg/mL] | MIC (Human respirovirus 3) [µg/mL] | MCC [12] [µg/mL] | MIC [13] [µg/mL] | Activity [14] [%] | IC50 [14] [µg/mL] | MIC [15] [µg/mL] | MIC (Coxsackievirus B4 [16]) [µg/mL] | EC50 (Human alphaherpesvirus 3 [17]) [µg/mL] | other results
CCNC(=S)Nc1ccc(OCc2n[nH]c(=S)n2CC)cc1 | 240 (≈ 711 µM) | > 80 | 240 (≈ 711 µM) | > 400 | 400 | 400 | > 400 | > 400 | > 50 | 94.2 (≈ 279 µM) | 55 (≈ 163 µM) | 49 (≈ 145 µM) | > 80 | > 400 | > 80 | 9.5 | > 88.3 | > 80 | 48 (≈ 142 µM) | 64 (≈ 190 µM) | Activity [10]: inactive; MIC (Human alphaherpesvirus 2 [18]): 240 µg/mL (≈ 711 µM); MIC (Coxsackievirus B4 [19]): > 80 µg/mL; MIC (Punta Toro virus): > 80 µg/mL; MIC (Human alphaherpesvirus 1 [20]): 240 µg/mL (≈ 711 µM); MIC [21]: > 400 µg/mL; MIC [22]: > 400 µg/mL; Activity [23]: 8%; IC50 [23]: > 91.1 µg/mL; EC50 (Human alphaherpesvirus 3 [24]): 58 µg/mL (≈ 172 µM); MIC [25]: > 80 µg/mL
C=CCn1c(COc2ccc(NC(=S)NCC)cc2)n[nH]c1=S | > 400 | > 80 | > 400 | > 400 | 400 | 400 | > 400 | > 400 | > 50 | 90 (≈ 258 µM) | > 100 | > 100 | > 80 | > 400 | > 80 | 4 | > 76.5 | > 80 | 80 (≈ 229 µM) | 64 (≈ 183 µM) | Activity [10]: inactive; MIC (Human alphaherpesvirus 2 [18]): > 400 µg/mL; MIC (Coxsackievirus B4 [19]): > 80 µg/mL; MIC (Punta Toro virus): > 80 µg/mL; MIC (Human alphaherpesvirus 1 [20]): > 400 µg/mL; MIC [21]: > 400 µg/mL; MIC [22]: > 400 µg/mL; Activity [23]: 2.5%; IC50 [23]: > 86.2 µg/mL; EC50 (Human alphaherpesvirus 3 [24]): 64 µg/mL (≈ 183 µM); MIC [25]: > 80 µg/mL
C=CCNC(=S)Nc1ccc(OCc2n[nH]c(=S)n2CC)cc1 | 240 (≈ 687 µM) | 48 (≈ 137 µM) | 240 (≈ 687 µM) | > 400 | 400 | 400 | > 400 | > 400 | > 50 | 75.9 (≈ 217 µM) | 45 (≈ 129 µM) | 45 (≈ 129 µM) | > 80 | > 400 | > 80 | 3 | > 72.3 | > 80 | 48 (≈ 137 µM) | 41 (≈ 117 µM) | inhibition at 6.25 µg/mL [10]: 75%; MIC (Human alphaherpesvirus 2 [18]): 240 µg/mL (≈ 687 µM); MIC (Coxsackievirus B4 [19]): > 80 µg/mL; MIC (Punta Toro virus): > 80 µg/mL; MIC (Human alphaherpesvirus 1 [20]): 240 µg/mL (≈ 687 µM); MIC [21]: > 400 µg/mL; MIC [22]: > 400 µg/mL; Activity [23]: 2%; IC50 [23]: > 71.4 µg/mL; EC50 (Human alphaherpesvirus 3 [24]): 42 µg/mL (≈ 120 µM); MIC [25]: > 80 µg/mL
CCn1c(COc2ccc(NC(=S)NC)cc2)n[nH]c1=S | > 400 | > 80 | > 400 | > 400 | 400 | 400 | > 400 | > 400 | > 50 | 76.8 (≈ 237 µM) | > 100 | 63 (≈ 195 µM) | > 80 | > 400 | > 80 | 1.5 | > 68.1 | > 80 | > 80 | > 100 | Activity [10]: inactive; MIC (Human alphaherpesvirus 2 [18]): > 400 µg/mL; MIC (Coxsackievirus B4 [19]): > 80 µg/mL; MIC (Punta Toro virus): > 80 µg/mL; MIC (Human alphaherpesvirus 1 [20]): > 400 µg/mL; MIC [21]: > 400 µg/mL; MIC [22]: > 400 µg/mL; Activity [23]: 2%; IC50 [23]: > 77.9 µg/mL; EC50 (Human alphaherpesvirus 3 [24]): 88 µg/mL (≈ 272 µM); MIC [25]: > 80 µg/mL
